survival, inhibition and inhibition in vivo data for five compounds are collected here from ChEMBL document CHEMBL3352386, “Development of chiral praziquantel analogues as potential drug candidates with activity to juvenile Schistosoma japonicum” (2014).

Each structure is given as a SMILES string.

The subject of experiment [1] is Schistosoma japonicum. Briefly: Antischistosomal activity against juvenile Schistosoma japonicum assessed as worm survival at 50 uM after 72 hrs (reference value: 100%). The format is functional. In a few lines:
(§1)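 Nine juvenile S. japonicum worms recovered 17 days post-infection from female ICR Kunming mice, in duplicate dishes of bicarbonate-buffered DMEM with 20% newborn calf serum plus penicillin, streptomycin and amphotericin B. Compound diluted from DMSO stock. Held at 37 °C, 5% CO2, with daily stereomicroscope scoring. Survival% = surviving/total worms × 100.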

Experiment [2] has as its system Schistosoma japonicum. Briefly: Antischistosomal activity against adult Schistosoma japonicum assessed as vitality reduction at 50 uM after 72 hrs (reference value: 0%). The format is functional.
Experiment [3] concerns Schistosoma japonicum. Briefly: Antischistosomal activity against adult Schistosoma japonicum assessed as worm survival at 50 uM after 24 hrs (reference value: 100%). The format is functional. In a few lines:
(§2)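 Five adult male S. japonicum worms recovered 6 weeks post-infection from female ICR Kunming mice, in duplicate dishes of bicarbonate-buffered DMEM with 20% newborn calf serum, penicillin, streptomycin and amphotericin B. Compound diluted from DMSO stock; DMSO control. Kept at 37 °C, 5% CO2, observed daily by stereomicroscope. Survival% = surviving/total worms × 100.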

In experiment [4] the test system is Schistosoma japonicum. Briefly: Antischistosomal activity against juvenile Schistosoma japonicum assessed as vitality reduction at 50 uM after 72 hrs (reference value: 0%). The format is functional.
Experiment [5] relates to Schistosoma japonicum. Briefly: Antischistosomal activity against juvenile Schistosoma japonicum assessed as worm survival at 50 uM after 48 hrs (reference value: 100%). The format is functional. In a few lines: as §1
In experiment [6] the test system is Schistosoma japonicum. Briefly: Antischistosomal activity against juvenile Schistosoma japonicum assessed as vitality reduction at 50 uM after 48 hrs (reference value: 0%). The format is functional.
For experiment [7], the system named is Schistosoma japonicum. Briefly: Antischistosomal activity against juvenile Schistosoma japonicum infected in ICR Kunming mouse assessed as worm reduction at 200 mg/kg, po for 5 days beginning on day 14 after infection (reference value: 0%).
Experiment [8] has as its system Schistosoma japonicum. Briefly: Antischistosomal activity against adult Schistosoma japonicum assessed as worm survival at 100 uM after 72 hrs (reference value: 100%). The format is functional. In a few lines:
as §2

Experiment [9] relates to Schistosoma japonicum. Briefly: Antischistosomal activity against adult Schistosoma japonicum assessed as vitality reduction at 100 uM after 24 hrs (reference value: 0%). Format: functional.
Experiment [10] has as its system Schistosoma japonicum. Briefly: Antischistosomal activity against adult Schistosoma japonicum assessed as vitality reduction at 100 uM after 48 hrs (reference value: 0%). The format is functional.
For experiment [11], the system named is Schistosoma japonicum. Briefly: Antischistosomal activity against adult Schistosoma japonicum assessed as worm survival at 50 uM after 48 hrs (reference value: 100%). Format: functional. In a few lines:
as §2

The test system of experiment [12] is Schistosoma japonicum. Briefly: Antischistosomal activity against adult Schistosoma japonicum assessed as vitality reduction at 100 uM after 72 hrs (reference value: 0%). Format: functional.
Experiment [13] has as its system Schistosoma japonicum. Briefly: Antischistosomal activity against juvenile Schistosoma japonicum assessed as worm survival at 50 uM after 24 hrs (reference value: 100%). Format: functional. In a few lines:
as §1

In experiment [14] the test system is Schistosoma japonicum. Briefly: Antischistosomal activity against juvenile Schistosoma japonicum assessed as vitality reduction at 50 uM after 24 hrs (reference value: 0%). The format is functional.
For experiment [15], the system named is Schistosoma japonicum. Briefly: Antischistosomal activity against adult Schistosoma japonicum assessed as vitality reduction at 50 uM after 24 hrs (reference value: 0%). The format is functional.
Experiment [16] deals with Schistosoma japonicum. Briefly: Antischistosomal activity against adult Schistosoma japonicum assessed as worm survival at 50 uM after 72 hrs (reference value: 100%). Format: functional. In a few lines:
as §2

Experiment [17] concerns Schistosoma japonicum. Briefly: Antischistosomal activity against adult Schistosoma japonicum assessed as vitality reduction at 50 uM after 48 hrs (reference value: 0%). Format: functional.
The subject of experiment [18] is Schistosoma japonicum. Briefly: Antischistosomal activity against adult Schistosoma japonicum assessed as worm survival at 100 uM after 24 hrs (reference value: 100%). Format: functional. An outline of the steps:
as §2

Experiment [19] has as its system Schistosoma japonicum. Briefly: Antischistosomal activity against adult Schistosoma japonicum assessed as worm survival at 100 uM after 48 hrs (reference value: 100%). Format: functional. In a few lines: as §2

For the compound `O=C1CC(C(=O)N2CC(=O)N3CCc4ccccc4C3C2)C1` (racemic), the survival at 50 µM in experiment [1] came out at 82.5%; in experiment [3], 100%; in experiment [5], 82.5%; in [11] it was 100%; in experiment [13], 82.5%; in experiment [16], 100%. For the same compound, the inhibition at 50 µM in [2] was found to be 0%; in experiment [4], 37%; in [6], 35.8%; in [14], 35.8%; in experiment [15], 13.3%; in experiment [17], 0%. In experiment [7], the inhibition in vivo at 200 mg/kg came out at 7.7%. Further, the survival at 100 µM in experiment [8], in [18] and in experiment [19] was 100% each time. Further, the values for the inhibition at 100 µM in experiment [9], in experiment [10] and in experiment [12] were 6.7%, 10% and 10%, respectively.
Take `O=C1CC(C(=O)N2CC(=O)N3CCc4ccccc4[C@@H]3C2)C1`: the survival at 50 µM in experiment [1], in experiment [3], in experiment [5], in experiment [11], in experiment [13] and in experiment [16] was 100% in each case. The inhibition at 50 µM in experiment [2] turned out to be 15.3%; in experiment [4], 38.3%; in [6], 37%; in experiment [14], 32.1%; in [15], 17.8%; in experiment [17] it was 15.5%. Besides, the inhibition in vivo at 200 mg/kg in [7] was 41%. The survival at 100 µM in experiment [8], in [18] and in experiment [19] was 100% throughout. Moreover, the inhibition at 100 µM in experiment [9] came to 24.5%; in experiment [10], 22%; in experiment [12] it was 22.7%.
Take `O=C1CC(C(=O)N2CC(=O)N3CCc4ccccc4[C@H]3C2)C1`: the survival at 50 µM in [1] stood at 88.3%; in [3] it was 100%; in experiment [5], 88.3%; in experiment [11] it was 100%; in experiment [13], 88.3%; in experiment [16], 100%. Moreover, the inhibition at 50 µM came out at 0% in experiment [2]; 34.6% in experiment [4]; 30.9% in [6]; 30.9% in [14]; 4.5% in experiment [15]; 0% in [17]. Besides, the inhibition in vivo at 200 mg/kg in [7] amounted to 19%. The survival at 100 µM in [8], in experiment [18] and in [19] was 100% throughout. The figures for the inhibition at 100 µM in experiment [9], in experiment [10] and in experiment [12] were 6.7%, 8.7% and 8.9%, respectively.
With `O=C1CCC(C(=O)N2CC(=O)N3CCc4ccccc4[C@@H]3C2)C1` (some centres not stated), the survival at 50 µM in [1] was determined as 88.3%; in [3], 100%; in experiment [5], 100%; in [11], 100%; in experiment [13], 100%; in experiment [16] it was 100%. In addition, the inhibition at 50 µM is 6.7% in [2]; 50.6% in experiment [4]; 38.3% in [6]; 38.3% in experiment [14]; 15.5% in experiment [15]; 0% in [17]. The inhibition in vivo at 200 mg/kg in experiment [7] stood at 44.1%. Further, the survival at 100 µM in experiment [8], in [18] and in experiment [19] was 100% each time. For the same compound, the inhibition at 100 µM was 13.3% in [9], 11.1% in experiment [10] and 11.1% in [12].
Regarding `O=C(C1CCCCC1)N1CC(=O)N2CCc3ccccc3C2C1` (configuration not stated) [PRAZIQUANTEL], the inhibition in vivo at 200 mg/kg in [7] was found to be 19.9%.

The inhibition is the percentage by which the read-out fell short of the control. The inhibition in vivo is the percentage by which the read-out fell short of the control.
